# Bioassay records (PubChem)
# GalR3 antagonist: antagonists of human GalR3; AID 651719; actives 0.44% (n = 360,000); HEK293 GalR3-CNG cAMP membrane potential fluorescence; galR3 body fused to GalR1 C-terminus; inhibition, % at 3 µM; O60755;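 active means inhibition above the screen-wide average plus 3 SD, cut at about 13% in these data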;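 further: forskolin and galanin both at EC90 stimulate the cells; cAMP rise reported by CNG channel membrane potential dye signal; 0% = forskolin plus galanin with DMSO and 100% = forskolin alone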
# Target sequence (O60755 1-299 limits assumed): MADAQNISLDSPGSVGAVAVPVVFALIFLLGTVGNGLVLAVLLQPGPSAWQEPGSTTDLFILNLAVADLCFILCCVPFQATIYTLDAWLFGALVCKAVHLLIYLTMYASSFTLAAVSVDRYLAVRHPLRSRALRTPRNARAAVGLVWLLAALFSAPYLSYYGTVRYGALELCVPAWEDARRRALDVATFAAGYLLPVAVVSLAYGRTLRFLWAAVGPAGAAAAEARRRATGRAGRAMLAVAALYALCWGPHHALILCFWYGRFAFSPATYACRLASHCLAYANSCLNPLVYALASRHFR
# TAAR1 ag: agonists of human TAAR1 | activation, % at 3 µM | CHO RD-HGA16 TAAR1, Fluo-8 calcium fluorescence; vehicle wells 0%, saturating PEA agonist 100% | Q96RJ0 | actives 0.99% (n = 360,000) | AID 624467;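 active means activation above the mean activation of all test compounds in the run plus 3 SD, cut at about 38% in these data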
# Target sequence (Q96RJ0 whole entry, looked up): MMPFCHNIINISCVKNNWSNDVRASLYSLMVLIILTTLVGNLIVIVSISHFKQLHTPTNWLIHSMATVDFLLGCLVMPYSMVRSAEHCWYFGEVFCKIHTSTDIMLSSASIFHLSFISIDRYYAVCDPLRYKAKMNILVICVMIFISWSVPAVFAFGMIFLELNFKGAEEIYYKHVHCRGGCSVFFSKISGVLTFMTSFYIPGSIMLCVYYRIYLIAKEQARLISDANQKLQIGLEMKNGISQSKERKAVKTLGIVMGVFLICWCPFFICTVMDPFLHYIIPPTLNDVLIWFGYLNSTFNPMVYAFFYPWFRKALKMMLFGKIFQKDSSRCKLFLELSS
#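 System: CHO-derived RD-HGA16 cells with stable Gα16 and human TAAR1 / Times: 17-24 h plating, Fluo-8 75 min 37 °C, 30 min RT / Technique: calcium-sensitive Fluo-8 signal, excitation 470-495, emission 515-575 nm / Measure: % activation relative to PEA EC100 response / Benchmarks: DMSO and PEA EC100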
# OX1R antag-1: antagonists of human orexin 1 receptor. O43613. CHO/OX1R cells, Fluo-8 calcium fluorescence, orexin A. inhibition, % at 5 µM. actives 0.43% (n = 330,000). AID 434989;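 active means inhibition above its plate's threshold, mean inhibition of all tested compounds on the plate plus 3 SD, cut at about 37% in these data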;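 further: 0% = orexin A challenge wells and 100% = SB-334867-A antagonist wells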
# TAAR1 antag: human TAAR1 antagonism | CHO RD-HGA16 TAAR1, Fluo-8 calcium fluorescence, antagonist | inhibition, % at 3 µM | Q96RJ0 | actives 1.5% (n = 360,000) | AID 624466;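 active means inhibition above a per-plate cutoff, the mean inhibition of test compounds on that plate plus 3 SD, cut at about 49% in these data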;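 further: 0% = DMSO plus EC80 beta-PEA response and 100% = DMSO alone without agonist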
#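 System: CHO RD-HGA16 cells bearing hTAAR1. Reagent: EC80 β-phenethylamine stimulus. Schedule: seeding 17-24 h prior, 75-min 37 °C, 30-min RT dye loading. Signal: Fluo-8 intracellular calcium dye fluorescence, real-time kinetic reads. Read-out: % inhibition from peak post-agonist over basal fluorescence ratio. Benchmarks: vehicle wells and EC80 agonist wells. Replicates: n of 1.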
# OX1R antag-2: OX1R (human) antagonism. O43613. OX1R-expressing cells, FRET antagonist read-out. inhibition, % at 6.6 µM. actives 1.8% (n = 330,000). AID 485270; in the data active means inhibition mostly above about 38%, no sharp cut-off; inactive means mostly below about 40%;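 further: 0% = agonist challenge alone and 100% = reference antagonist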
# CHO parental Ca: counter-screen: ATP calcium response change in parental CHO cells | inhibition, % at 5.6 µM | parental CHO-K1, ATP-induced calcium, Fluo-8 fluorescence | actives 0.63% (n = 330,000);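 active means inhibition above that plate's mean sample inhibition plus 3 SD, cut at about 26% in these data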;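 further: 0% = ATP-challenged DMSO wells and 100% = DMSO wells without ATP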
#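 test system = CHO parental line | reagent = ATP stimulus | measured by = intracellular calcium via Fluo-8 no-wash fluorescent dye | control set = ATP and no-ATP DMSO wells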
# OX1R Ca confirm: OX1R (human) antagonism, confirmed; shares compounds with OX1R antag-1; CHO/OX1R cells, orexin A calcium Fluo-8 fluorescence; inhibition, % at 5 µM; actives 38% (n = 1,100); in the data active means inhibition above about 29%;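 further: 0% = agonist challenge alone and 100% = reference antagonist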
# CHO Ca triplic: counter-screen: parental CHO calcium response change, triplicate; AID 492965; parental CHO-K1, ATP-induced calcium, Fluo-8 fluorescence; shares compounds with OX1R antag-1; actives 9.3% (n = 1,100); inhibition, % at 5.6 µM;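 active means inhibition above a per-plate limit, the mean inhibition of that plate's test compounds plus 3 SD, cut at about 25% in these data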;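 further: 0% = ATP challenge with DMSO and 100% = DMSO without ATP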
# Active calls of the source: *; / = no result shown. A selection: hits, their analogues and other compounds. The true share with any hit is near 4.2%.
SMILES,GalR3 antagonist,TAAR1 ag,OX1R antag-1,TAAR1 antag,OX1R antag-2,CHO parental Ca,others
COC(=O)c1c(C)oc2c1cc(NS(=O)(=O)c1cccs1)c1ccccc12,-5.9,-1.2,-18.4,-9.2,23.6,-15.4,
c1ccc(CNc2nc(NCCc3ccncc3)c3sccc3n2)cc1,-7.6,125.2*,/,106.0*,/,/,
O=C(COc1ccc(Cl)cc1)Nc1cccc(S(=O)(=O)NCc2ccco2)c1,-4.0,6.0,42.2,26.1,21.3,-18.9,OX1R Ca confirm=16.4;CHO Ca triplic=-4.8
CC(=O)OC1COC(n2c(O)c(N=NC(N)=S)c3ccccc32)C(OC(C)=O)C1OC(C)=O (configuration not stated),-2.5,4.3,-7.1,6.2,18.9,-9.5,
COC(=O)c1ccc(OCC2c3cc(OC)c(OC)cc3CCN2C(C)=O)cc1 (configuration not stated),-2.2,2.0,-10.7,-11.4,18.0,1.9,
O=C(/C=C/c1ccc([N+](=O)[O-])cc1)Nc1cccc(S(=O)(=O)NC2=NCCCCC2)c1,-6.0,7.2,-26.2,49.3*,11.2,-10.2,
COc1ccc(Cc2nnc(NC(=O)c3cccc([N+](=O)[O-])c3C)s2)cc1,-6.5,60.9*,-0.9,-1.1,5.9,11.8,
O=C(NCC(c1ccco1)N1CCCC1)c1ccc(Cl)c(S(=O)(=O)N2CCc3ccccc32)c1 (configuration not stated),86.7*,7.0,19.9,-14.6,4.1,11.8,
C=CCN1C(=O)/C(=C\C=C2\N(C)c3ccccc3C2(C)C)SC1=S,-3.1,19.2,1.4,33.8,4.8,6.0,
O=[N+]([O-])c1c(Nc2cccc(O)c2)cc(Cl)c2nonc12,7.3,-3.3,46.9*,-2.6,94.3*,43.0*,
Cc1ccc(C)c(S(=O)(=O)NCc2ccc(C(=O)N3CCCCCC3)cc2)c1,2.5,4.8,-10.8,-1.7,23.1,-18.2,
CCCN(S(=O)(=O)c1ccccc1F)S(=O)(=O)c1ccccc1Br,-6.7,-2.0,13.8,-3.7,68.2*,-10.0,
CC(=O)c1cccc(NC(=O)CCNS(=O)(=O)c2cccc3nsnc23)c1,3.6,8.8,-20.2,-2.7,58.4*,-14.1,
Cn1c2ccsc2c2ncn(Cc3ccccc3F)c(=O)c21,-6.2,2.9,25.0,4.2,41.7*,-8.5,
CCOC(=O)c1c(NC(=O)N/N=C/c2ccccc2OCC)sc(C(C)=O)c1C,-0.5,4.3,/,-8.1,/,/,
CCOC(=O)NNc1ccc2nonc2c1[N+](=O)[O-],/,/,-13.9,/,34.7*,-12.6,
CS(=O)(=O)N(CC(=O)N1CCCC1)Cc1ccc(Cl)c(Cl)c1,-9.2,-0.3,-0.7,-3.3,6.9,-7.2,
O=S(=O)(NCc1ccccc1)c1ccc(NC(=S)NCc2ccco2)cc1,-4.5,40.7*,29.8,52.9*,-5.9,12.5,OX1R Ca confirm=40.5*;CHO Ca triplic=22.2
CC(C)C(N)c1csc(NC(=O)Nc2cccc(C(F)(F)F)c2)n1 (configuration not stated),-8.6,21.8,/,18.3,/,/,
CC(C)(C)c1ccc(-c2cc(NC(=O)Cc3c[nH]c4ccccc34)ccc2Nc2cccnc2)cc1,-0.5,1.4,/,-32.1,/,/,
O=C(c1ccc2ccccc2c1)C1CCCN(S(=O)(=O)c2cccnc2)C1 (configuration not stated),-0.6,6.9,35.2,24.8,30.4,9.8,OX1R Ca confirm=6.4;CHO Ca triplic=-0.4
CN(C)CC(=O)Nc1ccc(Oc2ccc(Cl)cc2)cc1,-6.5,25.6,17.1,4.1,3.9,-0.9,
CN(c1ccccc1)S(=O)(=O)c1cccc(NC(=O)COc2ccccc2)c1,-3.6,6.9,36.7,52.8*,14.3,-6.9,OX1R Ca confirm=19.4;CHO Ca triplic=-3.6
Cc1nc(NC(=O)c2ccccc2)sc1-c1csc(NCc2ccco2)n1,/,/,4.0,/,52.9*,-5.1,
CC(OC(=O)c1nn(C)c(=O)c2ccccc12)C(=O)NCc1ccc2c(c1)OCO2 (configuration not stated),-5.5,2.8,-31.9,8.6,20.5,-15.1,
SMILES,GalR3 antagonist,TAAR1 ag,OX1R antag-1,TAAR1 antag,OX1R antag-2,CHO parental Ca,others
CCCCNc1c(-c2ccc(SC(C)CC)cc2)nc2ccccn12 (configuration not stated),-7.7,11.6,56.4*,96.4*,60.8,86.8*,
COC(=O)c1sc(S(=O)(=O)Oc2ccccc2NC(C)=O)c(C(=O)OC)c1C,1.4,1.5,/,-10.8,/,/,
COc1cc(Cn2c(N)c(C#N)c3nc4ccccc4nc32)cc(OC)c1,-3.5,16.9,27.8,-13.3,27.9,19.5,OX1R Ca confirm=32.8*;CHO Ca triplic=5.5
O=C(COC(=O)C1CCCCC1)Nc1ccc(N2CCCCC2)cc1,-2.1,4.4,-7.3,-3.0,19.5,2.4,
Cc1ccc(C)c(-c2cc(C(=O)NNC(=S)NCC(C)C)c3ccccc3n2)c1,3.3,8.1,-10.8,50.4*,50.8,-5.3,
Cc1c(N=C(N)/N=C(\N)Nc2ccccc2)c(=O)n(-c2ccccc2)n1C,-1.2,2.7,-4.3,-0.9,5.6,-1.9,
NC(CO)c1csc(Nc2ccc(C(=O)c3ccccc3)cc2)n1 (configuration not stated),-9.8,1.2,/,4.7,/,/,
Cc1cc(C)n(-c2ccc(C(=O)Nc3ccc(N4CCOCC4)cc3)cc2)n1,-1.8,6.1,-28.9,17.7,18.0,-11.4,
COc1ccc(-c2nc(/C=C3\C(C)=Nc4ccccc43)c(O)o2)cc1,-4.4,4.0,30.3,33.5,48.7,23.1,OX1R Ca confirm=23.0;CHO Ca triplic=5.0
COc1ccccc1NC(C)=[N+](C)CCNS(=O)(=O)c1ccc(Cl)cc1,-3.2,8.3,-5.9,-21.0,8.3,-14.2,
COc1cccc(N(C(=O)CCl)C(C(=O)NCCc2ccccc2)c2cccs2)c1 (configuration not stated),-4.6,33.9,-15.4,0.5,8.1,-9.3,
NC(=O)c1sc2nc3c(c(-c4ccco4)c2c1N)CCCC3,-1.8,7.5,-25.3,-22.8,12.9,-8.3,
CN(C)c1ccc(/C=C/C(=O)c2ccc(O)cc2)cc1,-2.1,49.3*,/,30.9,/,/,
CC1=Nc2ccccc2/C1=C\c1nc(-c2ccc(C(F)(F)F)cc2)oc1O,-5.3,18.3,40.1*,40.1,9.4,20.7,OX1R Ca confirm=50.7*;CHO Ca triplic=54.1*
O=C(Nc1cccc(S(=O)(=O)Nc2ccc(Cl)cc2)c1)c1ccc[n+]([O-])c1,-1.1,4.2,-8.7,-29.2,2.3,-3.7,
CN(C)c1nc2c(c(N)nn2-c2ccc(Cl)cc2)c(=O)o1,-2.8,17.9,-7.0,-14.6,11.9,-16.3,
